ChEMBL document CHEMBL4732102, “Sustainable, three-component, one-pot procedure to obtain active anti-flavivirus agents” (Eur J Med Chem, 2021)
Activity calls are given as the source filed them. The rule behind the calls is not given here.

How the values were obtained:
Zika virus [1] = experiment: Antiviral activity against Zika virus H/PF/2013 infected in human Huh-7 cells assessed as reduction in virus replication at 10 uM incubated for 24 hrs by plaque reduction assay relative to control; type: functional; parameters: scale not given: the % may be the effect or the level left
Method in brief: (§1)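 Huh-7 cells (1 × 10^5 seeded) infected 1 h at 37 °C with DENV-2 EDEN3295 (MOI 0.3) or ZIKV H/PF/2013 (MOI 0.5). Infected cells then treated at a single 10 µM concentration, 24 h for ZIKV and 48 h for DENV-2. Clarified supernatant titred by BHK-21 plaque assay. Viral titre reduction expressed as percent inhibition.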

dengue virus type 2 [2] = experiment: Inhibition of Dengue virus 2 full length NS5 RNA-dependent RNA polymerase assessed as reduction in de novo initiation activity at 30 uM incubated for 1 hr relative to control
Method in brief: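 De novo initiation assay: 100 nM full-length DENV-2 NS5 with 100 nM in vitro transcribed DENV-2 5'UTR-3'UTR RNA, 20 µM each of ATP, GTP and UTP, and 5 µM Atto-CTP. Buffer Tris-HCl pH 7.5 with KCl, 1 mM MgCl2, 0.3 mM MnCl2, Triton X-100 and 10 µM cysteine. Compound at 30 µM; 1 h at 37 °C. Read-out by alkaline phosphatase-released AttoPhos fluorescence (422/566 nm).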

[3] = Selectivity index, ratio of CC50 for human Huh-7 cells to EC50 for dengue virus 2 EDEN 3295 infected in human Huh-7 cells; type: toxicity, cell-based; conditions: read-out: Ratio CC50/EC50
dengue virus type 2 [4] = experiment: Inhibition of Dengue virus 2 full length NS5 RNA-dependent RNA polymerase assessed as reduction in elongation activity at 30 uM incubated for 1 hr relative to control
Method in brief: (§2)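 Elongation (primer-dependent) assay: 100 nM full-length DENV-2 NS5, 100 nM U30-3'UTR template and 3 µM Atto-ATP in 50 mM Tris-HCl pH 7.5, 10 mM KCl, 0.5 mM MnCl2, Triton and 10 µM cysteine. Run 1 h at 37 °C; stopped with alkaline phosphatase and AttoPhos fluorescence read at 422/566 nm. Single point at 30 µM; IC50 is average ± SE of one experiment in duplicate.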

[5] = (§3) Cytotoxicity against human Huh-7 cells assessed as reduction in cell viability incubated for 48 hrs by celltiter glo luminescent assay; type: cell-based; conditions: Huh-7 cells
Method in brief: (§4)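 Huh-7 cells (2 × 10^4 seeded, DMEM with 10% FBS) exposed to compound for 48 h at 37 °C. Viability read by CellTiter-Glo luminescence as percent of untreated control. CC50 derived from the viability curve.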

dengue virus type 2 [6] = experiment: Antiviral activity against dengue virus 2 EDEN 3295 infected in human Huh-7 cells assessed as reduction in virus replication incubated for 48 hrs by plaque reduction assay; type: functional, organism-based; conditions: EDEN 3295, Huh-7, 48 h
Method in brief: (§5)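 Huh-7 cells (1 × 10^5 seeded) infected 1 h at 37 °C with ZIKV H/PF/2013 at MOI 0.5 or DENV-2 EDEN3295 at MOI 0.3. Dose–response treatment from 0.01 to 100 µM followed, 24 h for ZIKV and 48 h for DENV-2. Supernatant titre measured by BHK-21 plaque assay. EC50 taken from a sigmoidal fit of titre versus concentration; average ± SE of one experiment in duplicate.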

[7] = Inhibition of Dengue virus 2 full length NS5 RNA-dependent RNA polymerase assessed as reduction in elongation activity incubated for 1 hr; parameters: species or system dengue virus type 2; method in brief: as §2
dengue virus type 2 [8] = experiment: Antiviral activity against dengue virus 2 EDEN 3295 infected in human Huh-7 cells assessed as reduction in virus replication at 10 uM incubated for 48 hrs by plaque reduction assay relative to control; type: functional; parameters: scale not given: the % may be the effect or the level left; method in brief: as §1
Huh-7 = experiment: as §3; type: cell-based; conditions: huh-7, 48 h; method in brief: as §4
Zika virus [9] = experiment: Antiviral activity against Zika virus H/PF/2013 infected in human Huh-7 cells assessed as reduction in virus replication incubated for 24 hrs by plaque reduction assay; type: functional, organism-based; conditions: H/PF/2013, Huh-7, 24 h; method in brief: as §5
[10] = Selectivity index, ratio of CC50 for human Huh-7 cells to EC50 for Zika virus H/PF/2013 infected in human Huh-7 cells; type: toxicity, cell-based; conditions: read-out: Ratio CC50/EC50

| Structure (SMILES) | Activity (Zika virus [1]) [%] | inhibition (dengue virus type 2 [2]) | selectivity ratio [3] | inhibition (dengue virus type 2 [4]) [%] | CC50 at 48 h [5] [µM] | EC50 (dengue virus type 2 [6]) [µM] | IC50 ([7]; read-out: IC50) [µM] | Activity (dengue virus type 2 [8]) [%] | CC50 (Huh-7) | IC50 [7] | EC50 (Zika virus [9]) [µM] | selectivity ratio [10] |
| --- | --- | --- | --- | --- | --- | --- | --- | --- | --- | --- | --- | --- |
| CC(C)(CC(=O)O)NC(=O)c1cc(-c2ccccc2)c(=O)n2c1sc1ccc(OC3CCCCC3)cc12 | 10.6 | 81.5% | 32 | 95.9 | 100 | 3.1 | 23.2 |  |  |  |  |  |
| CC(CC(=O)O)NC(=O)c1cc(-c2ccccc2)c(=O)n2c1sc1ccc(OC3CCCCC3)cc12 (racemic) | 29 | 22.7% |  | 69.3 |  |  |  | 68.1 | Not Active | Not Active |  |  |
| O=C(O)C1CCCN(C(=O)c2cc(-c3ccccc3)c(=O)n3c2sc2ccc(OC4CCCCC4)cc23)C1 (racemic) | 26.3 | inactive |  | 64.9 |  |  |  | 65.3 | Not Active | Not Active |  |  |
| C[C@@H](CO)NC(=O)c1cc(-c2ccccc2)c(=O)n2c1sc1ccc(OC3CCCCC3)cc12 |  | inactive | 20 | 42.5 | 21.7 | 1.1 |  |  |  | Not Active | 8.1 | 2.6 |
| O=C(c1cc(-c2ccccc2)c(=O)n2c1sc1ccc(OC3CCCCC3)cc12)N1CCCC(O)C1 (racemic) |  | inactive | 17 | 36.9 | 22.2 | 1.3 |  |  |  | Not Active | 11.1 | 2 |
| C#C[C@@]1(O)[C@H](O)[C@@H](CO)O[C@H]1n1ccc2c(N)ncnc21 |  |  | 100 |  |  |  |  |  |  |  |  | > 100 |
| O=C(NCC1(C(=O)O)CC1)c1cc(-c2ccccc2)c(=O)n2c1sc1ccc(OC3CCCCC3)cc12 | 15.8 | 68.1% | 13.3 | 96.7 | 100 | 7.5 | 17.8 |  |  |  |  |  |
| O=C(O)CC(NC(=O)c1cc(-c2ccccc2)c(=O)n2c1sc1ccc(OC3CCCCC3)cc12)c1ccccc1 (racemic) |  | 79.3% | 83 | 96.2 | 100 | 1.2 | 10.4 |  |  |  | 5 | 20 |
| NC(=O)CCNC(=O)c1cc(-c2ccccc2)c(=O)n2c1sc1ccc(OC3CCCCC3)cc12 |  | inactive | 58 | 37.2 | 52.3 | 0.9 |  |  |  | Not Active | 7.3 | 7.1 |
| CC(C)C(CC(=O)O)NC(=O)c1cc(-c2ccccc2)c(=O)n2c1sc1ccc(OC3CCCCC3)cc12 (racemic) | 47.4 | 75% | 12 | 92.8 | 100 | 8.4 | 22.1 |  |  |  |  |  |
| O=C(O)C1CCN(C(=O)c2cc(-c3ccccc3)c(=O)n3c2sc2ccc(OC4CCCCC4)cc23)C1 (racemic) |  | 11% | > 15.6 | 64.6 | > 100 | 6.4 |  |  |  | Not Active | 8.2 | > 12.2 |
| C[C@H](CO)NC(=O)c1cc(-c2ccccc2)c(=O)n2c1sc1ccc(OC3CCCCC3)cc12 |  | inactive | 3 | 42.7 | 17.9 | 5.8 |  |  |  | Not Active | 7.3 | 2.4 |
